From ChEMBL document CHEMBL1268966, “Tetrasubstituted naphthalene diimide ligands with selectivity for telomeric G-quadruplexes and cancer cells” (Bioorg Med Chem Lett, 2010) come the findings set out here.

One may read the inhibition as the relative decrease from the control value, in per cent. The term IC50 denotes the point on the concentration scale where inhibition reaches its midpoint.

Active and inactive are the calls of the source. No cut-off for these calls is given here.

Assay [1] has as its system Nucleic Acid. In words: Stabilization of human F21T G4-telomeric quadruplex assessed as melting temperature by FRET assay. The class given is nucleic-acid assay. The gist of the method: (§1)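 FRET melting temperature assay reporting the shift in quadruplex melting temperature. Competition runs added excess duplex DNA at different ratios, expressed as G-quartet concentration versus duplex nucleotide phosphate concentration.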

Assay [2] concerns Nucleic Acid. In words: Stabilization of human c-kit1 G4 DNA sequence assessed as melting temperature by FRET assay. The assay is classed as nucleic-acid assay.
Assay [3] relates to Nucleic Acid. In words: Stabilization of human c-kit2 G4 DNA sequence assessed as melting temperature by FRET assay. The class given is nucleic-acid assay.
Assay [4] deals with Nucleic Acid. In words: Stabilization of human duplex DNA T-loop assessed as melting temperature by FRET assay. The class given is nucleic-acid assay.
The test system of assay [5] is Nucleic Acid. In words: Stabilization of human F21T G4-telomeric quadruplex by FRET assay in presence of duplex to quadruplex DNA ratio of 10:1. The assay is classed as nucleic-acid assay. The gist of the method: as §1
Assay [6] deals with Nucleic Acid. In words: Stabilization of human F21T G4-telomeric quadruplex assessed in presence of 300 fold excess duplex DNA by FRET assay. The assay is classed as nucleic-acid assay. The gist of the method:
as §1

Assay [7] concerns Nucleic Acid. In words: Stabilization of human G4-telomeric quadruplex 23-mer DNA assessed as topology at 1:1 to 1:15 DNA to compound ratio at pH 7.4 after 6 hrs by circular dichroism spectroscopy in presence of 100 mM K+ ions. The assay is classed as nucleic-acid assay. The gist of the method: (§2)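 Circular dichroism spectra of the human telomeric 23-mer DNA at pH 7.4 with various DNA:ligand ratios.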
A general note: CD spectra are sensitive to the conformation of chiral molecules.

The subject of assay [8] is Nucleic Acid. In words: Stabilization of human G4-telomeric quadruplex 23-mer DNA assessed as topology at 1:1 to 1:15 DNA to compound ratio at pH 7.4 after 6 hrs by circular dichroism spectroscopy in presence of 100 mM Na+ ions. The class given is nucleic-acid assay. The gist of the method: as §2
Assay [9] deals with Nucleic Acid. In words: Stabilization of Wt26 G-telomeric quadruplex DNA assessed as inhibition of human POT1 binding to DNA by EMSA assay. The assay is classed as nucleic-acid assay. In short, it runs like this: (§3)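 In vitro EMSA measuring displacement of hPOT1 or Topo IIIα binding to the telomeric sequence WT26. For Topo IIIα, a duplex DNA substrate was tested in parallel.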
(A gel shift assay detects complexes by their altered migration in electrophoresis.)

Assay [10] has as its system Nucleic Acid. In words: Stabilization of Wt26 G-telomeric quadruplex DNA assessed as inhibition of human TOPO 3-alpha binding to DNA by EMSA assay. The assay is classed as nucleic-acid assay. The gist of the method:
as §3

For assay [11], the system named is Nucleic Acid. In words: Stabilization of duplex DNA assessed as inhibition of human TOPO 3-alpha binding to duplex DNA by EMSA assay. The class given is nucleic-acid assay. In short, it runs like this:
as §3

In assay [12] the test system is MCF7. In words: Cytotoxicity against human MCF7 cells after 96 hrs by SRB assay. As to conditions: MCF7, 96 h.
The next assay deals with A549. In words: Cytotoxicity against human A549 cells after 96 hrs by SRB assay. As to conditions: A549, 96 h.
The test system of a further assay is HPAC. In words: Cytotoxicity against human HPAC cells after 96 hrs by SRB assay. For orientation: In SRB staining, fixed cells bind dye roughly in proportion to their protein.
The test system of the next assay is PANC-1. In words: Cytotoxicity against human PANC1 cells after 96 hrs by SRB assay. As to conditions: PANC-1, 96 h.
Another assay deals with BXPC-3. In words: Cytotoxicity against human BxPC3 cells after 96 hrs by SRB assay. To be noted: BXPC-3, 96 h.
The nature of assay [13]: Cytotoxicity against human WI138 cells after 96 hrs by SRB assay.
The subject of another assay is MIA PaCa-2. In words: Cytotoxicity against human MIAPaCa2 cells after 96 hrs by SRB assay. As to conditions: MIA PaCa-2, 96 h.
Assay [14] relates to MCF7. In words: Inhibition of human telomerase activity in human MCF7 cells at 50 nM after 1 week by modified TRAP assay. The assay is classed as cell-based. The gist of the method:
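MCF7 cells were exposed to 50 nM ligand for 1 week, then a further week. Telomerase activity was measured by a modified TRAP–LIG assay with denaturing gel separation. Each PCR product ladder's total intensity was scanned and integrated, then normalized to a positive control with untreated telomerase protein only.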

For the molecule `CN1CCN(CCCCCNc2cc3c4c(c(NCCCCCN5CCN(C)CC5)cc5c4c2C(=O)N(CCCCCN2CCN(C)CC2)C5=O)C(=O)N(CCCCCN2CCN(C)CC2)C3=O)CC1`, the deltaTm with Nucleic Acid [1] came to 23.8 K; with Nucleic Acid [2], 1.5 K; in the assay with Nucleic Acid [3], 7.7 K; in the assay with Nucleic Acid [4], 0.2 K. For the same molecule, the result in the assay with Nucleic Acid [5], in the assay on Nucleic Acid [7] and with Nucleic Acid [8] was Active. Also, the Activity in the assay with Nucleic Acid [6] came to 50%. In addition, the inhibition result in the assay with Nucleic Acid [9] and with Nucleic Acid [10] was “Active” in each case. In addition, in the assay on Nucleic Acid [11], the inhibition entry is “inactive”. The IC50 in the assay on MCF7 [12] was 196 nM; with A549, 258 nM; with HPAC it was 205 nM; in the assay on PANC-1 it was 193 nM; in the assay with BXPC-3, 759 nM; in assay [13], 8430 nM. The molecule further gave an IC50 in the assay on MIA PaCa-2 of 121 nM.
Take `CN1CCN(CCCNc2cc3c4c(c(NCCCN5CCN(C)CC5)cc5c4c2C(=O)N(CCCN2CCN(C)CC2)C5=O)C(=O)N(CCCN2CCN(C)CC2)C3=O)CC1`: the deltaTm is 28.3 K with Nucleic Acid [1], 1.8 K in the assay with Nucleic Acid [2], 15.2 K with Nucleic Acid [3] and 1.3 K in the assay with Nucleic Acid [4]. In addition, the result with Nucleic Acid [5], in the assay with Nucleic Acid [7] and in the assay with Nucleic Acid [8] was Active. The Activity with Nucleic Acid [6] came to 50%. Also, the inhibition entry with Nucleic Acid [9] and in the assay on Nucleic Acid [10] was “Active” throughout. In the assay with Nucleic Acid [11], the inhibition result was “inactive”. The inhibition in the assay on MCF7 [14] is 50%. The IC50 in the assay with MCF7 [12] turned out to be 167 nM; in the assay with A549, 108 nM; in the assay on HPAC it was 186 nM; in the assay with PANC-1 it was 148 nM; with BXPC-3, 1520 nM; in [13] it was 9040 nM. The IC50 in the assay on MIA PaCa-2 stood at 111 nM.
In the case of `CN1CCN(CCCCNc2cc3c4c(c(NCCCCN5CCN(C)CC5)cc5c4c2C(=O)N(CCCCN2CCN(C)CC2)C5=O)C(=O)N(CCCCN2CCN(C)CC2)C3=O)CC1`, the deltaTm with Nucleic Acid [1] stood at 24.7 K; in the assay with Nucleic Acid [2], 4.9 K; in the assay on Nucleic Acid [3], 16.7 K; with Nucleic Acid [4], 0.1 K. Further, the result in the assay on Nucleic Acid [5], with Nucleic Acid [7] and in the assay on Nucleic Acid [8] was Active. In addition, in the assay on Nucleic Acid [6], the Activity came out at 50%. Also, the IC50 in the assay on MCF7 [12] came out at 100 nM; in the assay with A549, 69 nM; in the assay on HPAC, 117 nM; with PANC-1, 106 nM; in the assay on BXPC-3 it was 1020 nM; in assay [13], 5500 nM. Also, in the assay on MIA PaCa-2, the half-inhibitory concentration (IC50) turned out to be 73 nM.
